Values belong to the compound of their own block, whether it stands above or below them. Active and inactive are the calls of the source. The calls are words filed in the database; no cut-off is given here.
Assays:
[1] = tested on: HepG2; assay: Induction of apoptosis in human HepG2 cells assessed as viable cells at 20 uM after 48 hrs by Annexin-V FITC/propidium iodide staining based fluorescence microscopic analysis (reference value: 97.07%); format: functional; conditions: read-out: Activity
[2] = tested on: HepG2; assay: Antiproliferative activity against human HepG2 cells assessed as inhibition of cell proliferation after 72 hrs by MTT assay; format: functional, cell-based; conditions: HepG2, 72 h
Method in brief: (§1)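 Cells seeded in 96-well plates and grown 24 h to reach exponential growth, then exposed to test compounds in culture medium for 72 h. Viability read by MTT absorbance at 490 nm relative to untreated cells. IC50 is the concentration giving 50% inhibition of proliferation.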

[3] = tested on: SK-HEP1; assay: Antiproliferative activity against human SK-HEP1 cells assessed as inhibition of cell proliferation after 72 hrs by MTT assay; format: functional, cell-based; conditions: SK-HEP1, 72 h; method in brief: as §1
[4] = tested on: HepG2; assay: Induction of apoptosis in human HepG2 cells assessed as necrotic cells at 10 uM after 48 hrs by Annexin-V FITC/propidium iodide staining based fluorescence microscopic analysis (reference value: 0.14%); format: functional
[5] = tested on: HepG2; assay: Induction of apoptosis in human HepG2 cells assessed as late apoptotic cells at 20 uM after 48 hrs by Annexin-V FITC/propidium iodide staining based fluorescence microscopic analysis (reference value: 1.11%); format: functional
[6] = tested on: Hepatitis B virus; assay: (§2) Antiviral activity against lamivudine and entecavir-resistant HBV harboring rtL180 M/rtM204V/rtT184L mutant infected in human HepG2.2.15 cells assessed as inhibition of DNA replication at 0.8 uM supplemented with fresh medium containing compound every 2 days for 6 days by RT-PCR analysis relative to control; format: functional; conditions: HepG2 2.2.15, 144 h, time 6 day
[7] = tested on: HepG2; assay: Induction of apoptosis in human HepG2 cells assessed as nuclear fragmentation at 5 to 20 uM after 48 hrs by Hoechst 33342 staining based fluorescence microscopic analysis; format: functional, cell-based; conditions: dose 5-20 µM
Method in brief: (§3)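 HepG2 cells (5×10^4/well, six-well) exposed to 5, 10 or 20 μM for 48 h, washed with PBS, fixed in 4% paraformaldehyde 30 min, stained with Hoechst 33342 (20 μg/mL) 15 min at room temperature in the dark. Nuclear fragmentation and chromatin condensation scored by fluorescence microscopy.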

[8] = tested on: HepG2; assay: Induction of apoptosis in human HepG2 cells assessed as down regulation of Bcl-2 expression measured after 48 hrs by Western blot analysis; format: functional, cell-based
Method in brief: (§4)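 HepG2 cells treated 5, 10 or 20 μM for 48 h, lysed; 40 μg protein/lane resolved by SDS-PAGE, transferred to PVDF, blocked in 5% nonfat milk, probed overnight at 4 °C with mouse anti-Bad, Bax, Bcl-2 or Bcl-xl, then secondary antibody 2 h. ECL detection; band densities expressed relative to GAPDH.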

[9] = tested on: Huh-7; assay: Antiproliferative activity against human Huh-7 cells assessed as inhibition of cell proliferation after 72 hrs by MTT assay; format: functional, cell-based; conditions: Huh-7, 72 h; method in brief: as §1
[10] = Cytotoxicity against human HepG2 2.2.15 cells assessed as reduction in cell viability measured after 72 hrs by MTT assay; format: cell-based
Method in brief: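 HepG2 2.2.15 cells (HBV-producing; grown in DMEM with 10% FBS, penicillin/streptomycin and 0.38 mg/mL G418) seeded in 96-well plates and grown 24 h, then treated 72 h with compounds. Viability read by MTT absorbance at 490 nm relative to untreated cells. CC50 is the dose causing 50% cell death.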

[11] = tested on: HepG2; assay: Induction of apoptosis in human HepG2 cells assessed as viable cells at 5 uM after 48 hrs by Annexin-V FITC/propidium iodide staining based flow cytometric analysis (reference value: 97.07%); conditions: HepG2, 48 h
[12] = tested on: HepG2; assay: Induction of apoptosis in human HepG2 cells assessed as chromatin condensation at 5 to 20 uM after 48 hrs by Hoechst 33342 staining based fluorescence microscopic analysis; format: functional, cell-based; conditions: dose 5-20 µM; method in brief: as §3
[13] = tested on: Hepatitis B virus; assay: Antiviral activity against HBV infected in human HepG2.2.15 cells assessed as inhibition of DNA replication supplemented with fresh medium containing compound every 2 days for 6 days by RT-PCR analysis; format: functional, organism-based; conditions: HepG2 2.2.15
Method in brief: (§5)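 HepG2 2.2.15 cells (2×10^5/well, 24-well) left 24 h to recover from trypsinization, then given fresh medium with compound (single-point screen at 0.8 μM), renewed every 2 days for 6 days. Intracellular HBV DNA extracted and quantified by real-time PCR. IC50 is the dose giving 50% inhibition of DNA replication, taken from dose–response.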

[14] = tested on: HepG2; assay: Induction of apoptosis in human HepG2 cells assessed as necrotic cells at 20 uM after 48 hrs by Annexin-V FITC/propidium iodide staining based fluorescence microscopic analysis (reference value: 0.14%); format: functional
[15] = tested on: HepG2; assay: Induction of apoptosis in human HepG2 cells assessed as early apoptotic cells at 5 uM after 48 hrs by Annexin-V FITC/propidium iodide staining based flow cytometric analysis (reference value: 1.68%)
[16] = tested on: HepG2; assay: Induction of apoptosis in human HepG2 cells assessed as down regulation of Bcl-xl expression measured after 48 hrs by Western blot analysis; format: functional, cell-based; method in brief: as §4
[17] = tested on: Hepatitis B virus; assay: Antiviral activity against HBV infected in human HepG2.2.15 cells assessed as inhibition of HBsAg production supplemented with fresh medium containing compound every 3 days for 6 days by EIA relative to control; format: functional, HepG2 2.2.15; conditions: time 6 day
[18] = tested on: HepG2; assay: Induction of apoptosis in human HepG2 cells assessed as necrotic cells at 5 uM after 48 hrs by Annexin-V FITC/propidium iodide staining based flow cytometric analysis (reference value: 0.14%)
[19] = tested on: HepG2; assay: Induction of apoptosis in human HepG2 cells assessed as up regulation of Bax expression measured after 48 hrs by Western blot analysis; format: functional, cell-based; method in brief: as §4
[20] = Selectivity index, ratio of CC50 for human HepG2 2.2.15 cells to IC50 for antiviral activity against HBV infected in human HepG2.2.15 cells assessed as inhibition of DNA replication; format: toxicity, cell-based; conditions: read-out: Ratio CC50/IC50
[21] = tested on: HepG2; assay: Induction of apoptosis in human HepG2 cells assessed as early apoptotic cells at 10 uM after 48 hrs by Annexin-V FITC/propidium iodide staining based fluorescence microscopic analysis (reference value: 1.68%); format: functional
[22] = tested on: HepG2; assay: Induction of apoptosis in human HepG2 cells assessed as up regulation of Bad expression measured after 48 hrs by Western blot analysis; format: functional, cell-based; method in brief: as §4
[23] = tested on: HepG2; assay: Induction of apoptosis in human HepG2 cells assessed as late apoptotic cells at 5 uM after 48 hrs by Annexin-V FITC/propidium iodide staining based flow cytometric analysis (reference value: 1.11%)
[24] = tested on: HepG2; assay: Induction of apoptosis in human HepG2 cells assessed as late apoptotic cells at 10 uM after 48 hrs by Annexin-V FITC/propidium iodide staining based fluorescence microscopic analysis (reference value: 1.11%); format: functional
[25] = tested on: HepG2; assay: Induction of apoptosis in human HepG2 cells assessed as early apoptotic cells at 20 uM after 48 hrs by Annexin-V FITC/propidium iodide staining based fluorescence microscopic analysis (reference value: 1.68%); format: functional
[26] = tested on: HepG2; assay: Induction of apoptosis in human HepG2 cells assessed as viable cells at 10 uM after 48 hrs by Annexin-V FITC/propidium iodide staining based fluorescence microscopic analysis (reference value: 97.07%); format: functional; conditions: read-out: Activity
[27] = tested on: Hepatitis B virus; assay: Antiviral activity against HBV infected in human HepG2.2.15 cells assessed as inhibition of DNA replication at 0.8 uM supplemented with fresh medium containing compound every 2 days for 6 days by RT-PCR analysis relative to control; format: functional; conditions: HepG2 2.2.15, 144 h, time 6 day; method in brief: as §5
[28] = tested on: Hepatitis B virus; assay: as §2, with “10” for “0.8”; format: functional; conditions: HepG2 2.2.15, 144 h, time 6 day
[29] = tested on: Hepatitis B virus; assay: Antiviral activity against HBV infected in human HepG2.2.15 cells assessed as inhibition of DNA replication at 10 uM supplemented with fresh medium containing compound every 2 days for 6 days by RT-PCR analysis relative to control; format: functional; conditions: HepG2 2.2.15, 144 h, time 6 day

- IC50 [2]: 7.67 µM
- IC50 [3]: 9.64 µM
- IC50 [9]: 7.92 µM
Compound: CNC(=O)c1cc(Oc2ccc(NC(=O)Nc3ccc(Cl)c(C(F)(F)F)c3)cc2)ccn1 [SORAFENIB]

- IC50 [2]: 11.8 µM
Compound: COc1ccccc1CSc1nc2ccc(OCCCN(C)C)cc2c(=O)n1Cc1ccccc1
- CC50 at 72 h [10]: > 10 µM
- inhibition at 0.8 µM [27]: 3.66%

- IC50 [2]: > 100 µM
- IC50 [13]: 0.72 µM
Compound: COc1ccccc1CSc1nc2ccc(OCCN(C)C)cc2c(=O)n1Cc1ccco1
- CC50 at 72 h [10]: > 10 µM
- selectivity ratio [20]: > 13.9
- inhibition at 0.8 µM [27]: 67.1%

- IC50 [2]: 9.4 µM
- IC50 [13]: 0.79 µM
Compound: COc1ccc(C(C)=O)cc1CSc1nc2ccc(OCCCN(C)C)cc2c(=O)n1Cc1ccco1
- CC50 at 72 h [10]: > 10 µM
- selectivity ratio [20]: > 12.7
- inhibition at 0.8 µM [27]: 54.2%

Second part, the compound before the results:

Compound: CN(C)CCCOc1ccc2nc(SCc3ccccc3)n(Cc3ccco3)c(=O)c2c1
- viability at 20 µM [1]: 22.9%
- IC50 [2]: 5.44 µM
- IC50 [3]: 6.75 µM
- Activity [4]: 4.5%
- Activity [5]: 31.67%
- inhibition at 0.8 µM [6]: 64%
- Activity [7]: Active
- Activity [8]: Dose-dependent effect
- IC50 [9]: 6.42 µM
- CC50 at 72 h [10]: > 10 µM
- viability at 5 µM [11]: 81.5%
- Activity [12]: Active
- IC50 [13]: 0.58 µM
- Activity [14]: 5.12%
- Activity [15]: 13.07%
- Activity [16]: Dose-dependent effect
- inhibition (INH) [17]: 4.55%
- Activity [18]: 0.49%
- Activity [19]: Dose-dependent effect
- selectivity ratio [20]: > 17.2
- Activity [21]: 23.83%
- Activity [22]: Dose-dependent effect
- Activity [23]: 4.88%
- Activity [24]: 14.15%
- Activity [25]: 40.31%
- viability at 10 µM [26]: 57.5%
- inhibition at 0.8 µM [27]: 67.3%

Compound: COc1ccc(C(C)=O)cc1CSc1nc2ccc(OCCN(C)C)cc2c(=O)n1Cc1ccco1
- IC50 [2]: 11.3 µM
- CC50 at 72 h [10]: > 10 µM
- inhibition at 0.8 µM [27]: 20.7%

Compound: CN(C)CCCOc1ccc2nc(SCc3ccccc3)n(Cc3ccccc3)c(=O)c2c1
- IC50 [2]: > 20 µM
- CC50 at 72 h [10]: > 10 µM
- inhibition at 0.8 µM [27]: 42.8%

Compound: COc1ccccc1CSc1nc2ccc(OCCCN(C)C)cc2c(=O)n1Cc1cccs1
- IC50 [2]: 8.81 µM
- CC50 at 72 h [10]: > 10 µM
- inhibition at 0.8 µM [27]: 21.6%

Compound: COc1ccc(C(C)=O)cc1CSc1nc2ccc(OCCCN(C)C)cc2c(=O)n1Cc1cccs1
- IC50 [2]: 8.98 µM
- CC50 at 72 h [10]: 9.63 µM
- inhibition at 0.8 µM [27]: 0.16%

Compound: CN(C)CCOc1ccc2nc(SCc3ccccc3)n(Cc3ccco3)c(=O)c2c1
- IC50 [2]: 17.5 µM
- CC50 at 72 h [10]: > 10 µM
- inhibition at 0.8 µM [27]: 21.7%

Compound: C=C1[C@H](CO)[C@@H](O)C[C@@H]1n1cnc2c(=O)[nH]c(N)nc21 [ENTECAVIR]
- inhibition at 10 µM [28]: 18.9%
- inhibition at 10 µM [29]: 96.9%

Compound: COc1ccccc1CSc1nc2ccc(OCCN(C)C)cc2c(=O)n1Cc1ccccc1
- IC50 [2]: > 20 µM
- CC50 at 72 h [10]: > 10 µM
- inhibition at 0.8 µM [27]: 11.8%
